PubChem BioAssay AID493069 (Broad Institute, 2011)
Values joined by “and” are separate entries in the source; they are usually repeats but may differ in a detail not shown here. Identical values can stand only once. Records with an inconclusive call do not appear. Active and inactive are the calls of the source.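 The calls were made as follows: active = growth-curve midpoint potency at or below a set limit tied to the top tested dose, or full inhibition throughout; inconclusive = flat partial inhibition between 30 and 70%, or poor fit; inactive = the rest.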

System: C. albicans CaCi-8 + fluconazole, Alamar Blue, 48 h
Assay: growth inhibition of resistant C. albicans with fluconazole, dose response, antifungal resistance reversal project, CaCi-8 resistant strain, dry powder, set 6 (AID 493069)
Details: not given
How it was run: (§1)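 System: Candida albicans CaCi-8, fluconazole-resistant clinical isolate. Medium: MOPS-buffered RPMI 1640 defined medium plus Pen/Strep. Times: compound exposure 48 h 37 °C, Alamar Blue 2 h RT. Measured by: Alamar Blue fluorescence, Ex 544/Em 590 nm.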

| SMILES | AC50 |
| --- | --- |
| O=C(O)Cn1nc(-c2ccccc2)c2ccccc21 | > 26 µM (inactive) |
| O=C(Cn1c2ccccc2c2nc3n(c(=O)c21)CCS3)N1CCCCC1 | 3.88 µM |
| O=C(Cn1c2ccccc2c2nc3n(c(=O)c21)CCS3)N1CCCC1 | 1.43 µM and 6.75 µM |
| O=c1c2[nH]c3ccc(F)cc3c2nc2n1CCS2 | 5.76 µM |
| CC1CCN(C(=O)Cn2c3ccccc3c3nc4n(c(=O)c32)CCS4)CC1 | 5.56 µM |
| CC1CCN(C(=O)Cn2c3ccc(F)cc3c3nc4n(c(=O)c32)CCCS4)CC1 | 22.9 µM |
| COC(=O)Cn1nc(-c2ccccc2)c2ccccc21 | 4.99 µM |
| O=c1c2[nH]c3ccccc3c2nc2n1CCS2 | 17.6 µM |
| COC(=O)Cn1nc(-c2ccc(C)cc2)c2ccccc21 | 13.8 µM |
| O=C(Cn1c2ccccc2c2ccncc21)N1CCCCC1 | 26.2 µM |
| COC(=O)Cn1nc(-c2ccc(Cl)cc2)c2ccccc21 | 15.8 µM |
| O=C(Cn1c2ccccc2c2nc3n(c(=O)c21)CCS3)N1CCOCC1 | 4.83 µM |

System: not listed separately
Assay: as above
Details: C. albicans CaCi-8 + fluconazole, Alamar Blue, 48 h; at 2.6 µM (top of the series)
How it was run: as §1

| SMILES | growth change, negative = inhibition |
| --- | --- |
| COc1ccc2c(c1)c1nc3n(c(=O)c1n2CC(=O)N1CCC(C)CC1)CCS3 | -12.4% (inactive) |

Same assay, conditions: C. albicans CaCi-8 + fluconazole, Alamar Blue, 48 h; at 26 µM (top of the series)

| SMILES | growth change, negative = inhibition |
| --- | --- |
| O=C(Cn1c2ccc(F)cc2c2nc3n(c(=O)c21)CCS3)N1CCCC1 | -25.5% (inactive) |
| CCN(CC)C(=O)Cn1c2ccccc2c2nc3n(c(=O)c21)CCS3 | 10.7% (inactive) |
| CCN(CC)C(=O)Cn1c2ccc(F)cc2c2nc3n(c(=O)c21)CCS3 | 3.38% (inactive) |
| O=C(Cn1c2ccccc2c2nc3n(c(=O)c21)CCCS3)c1ccc(F)cc1 | -20.3% (inactive) |
| O=C(Cn1c2ccccc2c2nc3n(c(=O)c21)CCS3)NCCc1ccc(Cl)cc1 | -16.6% (inactive) |
| O=C(Cn1c2ccc(F)cc2c2nc3n(c(=O)c21)CCS3)N1CCCCC1 | -17% (inactive) |
| O=C(Cn1c2ccc(F)cc2c2nc3n(c(=O)c21)CCS3)N1CCCCCC1 | -36.1% (inactive) |
